Tests used:
[1] = target: Hepatocyte growth factor receptor (Homo sapiens, UniProt P08581); assay: Inhibition of c-MET (unknown origin) using poly (Glu, Tyr)4:1 as substrate in presence of ATP measured after 30 mins by HTRF assay
[2] = tested on: MDA-MB-231; assay: Cytotoxicity against human MDA-MB-231 cells assessed as inhibition of cell proliferation measured after 72 hrs by MTT assay; type: functional, cell-based; conditions: MDA-MB-231, 72 h
[3] = Toxicity in Balb/c mouse assessed as survival rate at 100 mg/kg, ip measured after 15 days; type: organism-based; conditions: in vivo, time 15 day
Outline: (§1)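 Acute toxicity: 8-week-old male BALB/c mice, randomized in groups of n = 10, given a single intraperitoneal injection on day zero (vehicle only, 100, 200, 300 or 400 mg/kg). A further untreated group served as normal control. Survival on day 15 was reported as a percentage.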

[4] = Toxicity in Balb/c mouse assessed as survival rate at 300 mg/kg, ip measured after 15 days; type: organism-based; conditions: in vivo, time 15 day; outline: as §1
[5] = Toxicity in Balb/c mouse assessed as survival rate at 400 mg/kg, ip measured after 15 days; type: organism-based; conditions: in vivo, time 15 day; outline: as §1
[6] = Toxicity in Balb/c mouse assessed as anaphylactic response at 100 to 200 mg/kg, ip measured after 15 days; type: organism-based; conditions: in vivo, 360 h, dose 100-200 mg/kg, time 15 day
Outline: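 Acute toxicity in 8-week-old male BALB/c mice, randomized into groups of n = 10. Single intraperitoneal dose on day 0 of vehicle or 100, 200, 300 or 400 mg/kg, plus an untreated control group. Mice watched for 15 days for deaths, abnormalities, anaphylactic or allergic reactions and body weight loss.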

[7] = Half life in Balb/c mouse at 8 mg/kg, po measured after 24 hrs by LC/MS/MS analysis; type: ADME, organism-based; conditions: in vivo
Outline: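 BALB/c mice dosed once orally at 8 mg/kg or intravenously at 2 mg/kg. Plasma concentration followed over time, and Cmax, Tmax, AUC0-∞, elimination half-life, clearance and oral bioavailability were derived from it.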

[8] = target: Vascular endothelial growth factor receptor 2 (Homo sapiens, UniProt P35968); assay: Inhibition of VEGFR 2 (unknown origin) using poly (Glu, Tyr)4:1 as substrate in presence of ATP measured after 30 mins by HTRF assay
[9] = target: T1, Receptor-type tyrosine-protein kinase FLT3 (Homo sapiens, UniProt P36888); assay: Inhibition of FLT-3 (unknown origin) using poly (Glu, Tyr)4:1 as substrate in presence of ATP measured after 30 mins by HTRF assay
T1 sequence (P36888 whole entry): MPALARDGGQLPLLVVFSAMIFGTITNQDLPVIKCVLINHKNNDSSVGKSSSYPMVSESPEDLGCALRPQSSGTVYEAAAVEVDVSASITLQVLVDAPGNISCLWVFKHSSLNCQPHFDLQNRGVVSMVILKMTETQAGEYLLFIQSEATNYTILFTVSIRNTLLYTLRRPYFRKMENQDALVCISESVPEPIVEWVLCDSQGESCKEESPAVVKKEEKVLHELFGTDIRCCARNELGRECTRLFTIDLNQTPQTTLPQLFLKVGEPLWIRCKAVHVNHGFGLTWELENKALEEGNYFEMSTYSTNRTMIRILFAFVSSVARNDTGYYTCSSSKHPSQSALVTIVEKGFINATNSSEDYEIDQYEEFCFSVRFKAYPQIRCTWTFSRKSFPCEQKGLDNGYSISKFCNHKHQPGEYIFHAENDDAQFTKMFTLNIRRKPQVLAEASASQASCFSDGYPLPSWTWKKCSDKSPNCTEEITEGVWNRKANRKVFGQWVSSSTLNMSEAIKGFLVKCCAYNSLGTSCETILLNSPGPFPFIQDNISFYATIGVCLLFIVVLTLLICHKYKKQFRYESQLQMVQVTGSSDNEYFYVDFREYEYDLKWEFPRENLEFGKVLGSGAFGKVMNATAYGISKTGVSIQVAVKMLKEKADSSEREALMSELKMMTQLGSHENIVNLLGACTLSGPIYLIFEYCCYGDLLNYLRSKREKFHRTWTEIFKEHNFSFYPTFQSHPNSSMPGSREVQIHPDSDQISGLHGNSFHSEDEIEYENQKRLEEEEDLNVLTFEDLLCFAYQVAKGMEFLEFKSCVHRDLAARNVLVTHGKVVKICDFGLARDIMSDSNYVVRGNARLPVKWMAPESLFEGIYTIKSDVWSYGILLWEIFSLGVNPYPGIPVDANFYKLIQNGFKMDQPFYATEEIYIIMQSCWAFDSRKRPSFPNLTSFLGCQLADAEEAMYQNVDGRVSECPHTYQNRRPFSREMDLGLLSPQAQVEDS

[10] = tested on: A549; assay: cells; conditions: Homo sapiens, A549, 72 h
[11] = tested on: HT-29; assay: cells; conditions: Homo sapiens, HT-29, 72 h

Hepatocyte growth factor receptor, sequence (P08581 whole entry): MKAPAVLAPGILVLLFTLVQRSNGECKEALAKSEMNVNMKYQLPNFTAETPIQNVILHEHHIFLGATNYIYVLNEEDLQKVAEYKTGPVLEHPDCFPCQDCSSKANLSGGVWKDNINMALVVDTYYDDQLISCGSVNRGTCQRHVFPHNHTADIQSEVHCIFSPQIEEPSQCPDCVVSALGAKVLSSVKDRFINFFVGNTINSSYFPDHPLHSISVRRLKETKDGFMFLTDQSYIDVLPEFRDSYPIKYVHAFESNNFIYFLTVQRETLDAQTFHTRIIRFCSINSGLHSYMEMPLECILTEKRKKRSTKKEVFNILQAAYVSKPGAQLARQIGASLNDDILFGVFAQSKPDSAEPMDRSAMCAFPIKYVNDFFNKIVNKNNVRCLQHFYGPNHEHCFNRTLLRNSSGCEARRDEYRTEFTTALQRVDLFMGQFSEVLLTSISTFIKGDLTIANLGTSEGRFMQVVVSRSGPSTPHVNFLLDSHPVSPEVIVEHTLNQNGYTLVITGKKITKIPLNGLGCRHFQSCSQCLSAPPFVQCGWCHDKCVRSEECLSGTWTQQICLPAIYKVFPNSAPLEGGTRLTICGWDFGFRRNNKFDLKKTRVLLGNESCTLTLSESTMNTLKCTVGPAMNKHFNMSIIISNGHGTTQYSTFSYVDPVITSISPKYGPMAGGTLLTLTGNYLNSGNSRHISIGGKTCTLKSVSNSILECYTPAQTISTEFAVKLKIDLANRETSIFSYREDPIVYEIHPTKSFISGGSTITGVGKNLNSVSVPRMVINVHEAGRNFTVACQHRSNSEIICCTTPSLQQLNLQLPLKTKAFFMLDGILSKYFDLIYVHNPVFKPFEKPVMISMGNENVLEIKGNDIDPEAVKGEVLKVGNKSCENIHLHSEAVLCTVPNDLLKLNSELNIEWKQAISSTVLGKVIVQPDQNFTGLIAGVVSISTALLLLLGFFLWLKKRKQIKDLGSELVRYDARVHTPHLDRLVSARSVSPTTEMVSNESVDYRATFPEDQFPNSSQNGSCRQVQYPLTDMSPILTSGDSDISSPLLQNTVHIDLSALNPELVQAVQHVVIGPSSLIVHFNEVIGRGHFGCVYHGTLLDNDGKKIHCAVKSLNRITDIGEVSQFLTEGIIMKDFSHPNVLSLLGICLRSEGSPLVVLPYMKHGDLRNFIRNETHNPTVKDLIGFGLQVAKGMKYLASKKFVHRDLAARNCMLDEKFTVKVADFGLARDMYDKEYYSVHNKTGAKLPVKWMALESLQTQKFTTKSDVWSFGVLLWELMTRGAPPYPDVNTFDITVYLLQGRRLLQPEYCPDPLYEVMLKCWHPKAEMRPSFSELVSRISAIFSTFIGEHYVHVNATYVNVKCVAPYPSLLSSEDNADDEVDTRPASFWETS
Vascular endothelial growth factor receptor 2, sequence (P35968 whole entry): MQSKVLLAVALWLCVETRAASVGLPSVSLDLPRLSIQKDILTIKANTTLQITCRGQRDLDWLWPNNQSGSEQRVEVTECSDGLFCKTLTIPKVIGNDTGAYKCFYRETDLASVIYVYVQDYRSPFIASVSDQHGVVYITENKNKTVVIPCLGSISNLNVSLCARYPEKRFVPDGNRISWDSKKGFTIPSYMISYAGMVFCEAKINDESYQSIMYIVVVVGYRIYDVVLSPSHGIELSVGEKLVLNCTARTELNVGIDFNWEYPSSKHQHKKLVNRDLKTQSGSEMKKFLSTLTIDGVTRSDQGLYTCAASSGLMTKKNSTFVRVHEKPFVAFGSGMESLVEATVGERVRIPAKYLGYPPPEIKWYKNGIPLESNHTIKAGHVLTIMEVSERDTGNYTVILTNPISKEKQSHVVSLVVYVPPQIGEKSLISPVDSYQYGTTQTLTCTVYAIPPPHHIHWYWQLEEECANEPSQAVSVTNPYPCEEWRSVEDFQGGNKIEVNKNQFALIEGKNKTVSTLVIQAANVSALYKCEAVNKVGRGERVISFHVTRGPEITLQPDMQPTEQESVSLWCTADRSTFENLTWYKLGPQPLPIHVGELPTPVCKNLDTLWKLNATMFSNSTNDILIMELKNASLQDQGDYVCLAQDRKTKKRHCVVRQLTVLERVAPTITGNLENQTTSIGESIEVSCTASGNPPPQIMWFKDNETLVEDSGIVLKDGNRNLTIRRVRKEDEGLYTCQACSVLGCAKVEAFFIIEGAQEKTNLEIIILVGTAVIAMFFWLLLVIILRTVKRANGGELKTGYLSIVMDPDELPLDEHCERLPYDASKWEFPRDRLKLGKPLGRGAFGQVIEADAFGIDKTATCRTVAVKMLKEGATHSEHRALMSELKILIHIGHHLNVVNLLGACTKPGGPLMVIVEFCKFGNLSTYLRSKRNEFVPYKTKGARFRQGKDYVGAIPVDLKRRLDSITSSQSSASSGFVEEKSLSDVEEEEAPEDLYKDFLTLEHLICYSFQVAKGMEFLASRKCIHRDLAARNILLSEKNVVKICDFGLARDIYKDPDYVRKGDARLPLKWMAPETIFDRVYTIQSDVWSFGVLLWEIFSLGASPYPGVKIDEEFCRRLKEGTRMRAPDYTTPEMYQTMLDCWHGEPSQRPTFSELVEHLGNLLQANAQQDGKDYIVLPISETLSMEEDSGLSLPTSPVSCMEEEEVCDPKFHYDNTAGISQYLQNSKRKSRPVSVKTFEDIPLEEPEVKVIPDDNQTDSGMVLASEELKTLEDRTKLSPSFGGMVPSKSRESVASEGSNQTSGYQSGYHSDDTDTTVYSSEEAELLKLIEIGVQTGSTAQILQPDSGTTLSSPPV

With `COCC/C(=N\S(=O)(=O)Cc1ccc(Cl)cc1)Nc1ccc(Oc2ccnc3cc(OCCCN4CCOCC4)c(OC)cc23)c(F)c1` the IC50 [1] was 2.89 nM, the IC50 [2] was 720 nM and the survival at 360 h [3] was 100%. For the same compound, the survival at 360 h [4] was 70%, the survival at 360 h [5] was 50% and the Activity [6] was “Non-Toxic”. It also gave a half-life [7] of 3.5 h, an IC50 [8] of 673 nM and an IC50 [9] of 7.28 nM. The IC50 [10] was 280 nM and the IC50 [11] was 320 nM.

Source: ChEMBL document CHEMBL4765349, “Design, synthesis and biological evaluation of novel N-sulfonylamidine-based derivatives as c-Met inhibitors via Cu-catalyzed three-component reaction” (Eur J Med Chem, 2020)
